Reference: ChEMBL document CHEMBL3627671, “Novel derivatives of nitro-substituted salicylic acids: Synthesis, antimicrobial activity and cytotoxicity” (Bioorg Med Chem, 2015)
Values after ≈ are worked out from the molar mass of the structure shown.

Experiments:
Type in all cases: functional
Nakaseomyces glabratus [1] = experiment: Antifungal activity against Candida glabrata 20/I after 48 hrs by microdilution broth method
How it was run: (§1)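 CLSI M27-A3 broth microdilution in RPMI 1640 with glutamine, buffered to pH 7.0 with MOPS; DMSO diluent. Yeast inoculum 5 × 10^3 ± 0.2 CFU/mL. Moulds grown on Sabouraud agar 3–10 days before spore harvest, final inoculum 0.5-5 × 10^4 CFU/mL, checked in a Bürker chamber. Incubated dark, humid, 35 °C, read at 24 and 48 h visually and at 540 nm. MIC taken as ≥80% (yeasts) or ≥50% (filamentous) growth reduction versus control.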

Candida tropicalis [2] = experiment: Antifungal activity against Candida tropicalis 156 after 24 hrs by microdilution broth method; settings: Candida tropicalis, 156, 24 h; how it was run: as §1
Lichtheimia corymbifera [3] = experiment: Antifungal activity against Absidia corymbifera 272 after 24 hrs by microdilution broth method; settings: Lichtheimia corymbifera, 272, 24 h; how it was run: as §1
[4] = tested on: Trichophyton mentagrophytes; experiment: Antifungal activity against Trichophyton mentagrophytes 445 after 24 hrs by microdilution broth method; settings: Trichophyton mentagrophytes, 445, 24 h
Pichia kudriavzevii [5] = experiment: Antifungal activity against Candida krusei E28 after 48 hrs by microdilution broth method; settings: E28, 48 h; how it was run: as §1
[6] = tested on: Trichophyton mentagrophytes; experiment: Antifungal activity against Trichophyton mentagrophytes 445 after 48 hrs by microdilution broth method; settings: Trichophyton mentagrophytes, 445, 48 h
Trichosporon asahii [7] = experiment: Antifungal activity against Trichosporon asahii 1188 after 24 hrs by microdilution broth method; settings: Trichosporon asahii, 1188, 24 h; how it was run: as §1
Pichia kudriavzevii [8] = experiment: Antifungal activity against Candida krusei E28 after 24 hrs by microdilution broth method; settings: E28, 24 h; how it was run: as §1
Candida tropicalis [9] = experiment: Antifungal activity against Candida tropicalis 156 after 48 hrs by microdilution broth method; settings: Candida tropicalis, 156, 48 h; how it was run: as §1
Candida albicans [10] = experiment: Antifungal activity against Candida albicans ATCC 44859 after 24 hrs by microdilution broth method; settings: ATCC 44859, 24 h; how it was run: as §1
Aspergillus fumigatus [11] = experiment: Antifungal activity against Aspergillus fumigatus 231 after 24 hrs by microdilution broth method; settings: Aspergillus fumigatus, 231, 24 h; how it was run: as §1
Nakaseomyces glabratus [12] = experiment: Antifungal activity against Candida glabrata 20/I after 24 hrs by microdilution broth method; how it was run: as §1
Candida albicans [13] = experiment: Antifungal activity against Candida albicans ATCC 44859 after 48 hrs by microdilution broth method; settings: ATCC 44859, 48 h; how it was run: as §1
Lichtheimia corymbifera [14] = experiment: Antifungal activity against Absidia corymbifera 272 after 48 hrs by microdilution broth method; settings: Lichtheimia corymbifera, 272, 48 h; how it was run: as §1
Trichosporon asahii [15] = experiment: Antifungal activity against Trichosporon asahii 1188 after 48 hrs by microdilution broth method; settings: Trichosporon asahii, 1188, 48 h; how it was run: as §1
Aspergillus fumigatus [16] = experiment: Antifungal activity against Aspergillus fumigatus 231 after 48 hrs by microdilution broth method; settings: Aspergillus fumigatus, 231, 48 h; how it was run: as §1

Work on `OC(Cn1cncn1)(Cn1cncn1)c1ccc(F)cc1F` [FLUCONAZOLE] yielded an MIC (Nakaseomyces glabratus [1]) of 500 µM (≈ 153 µg/mL), an MIC (Candida tropicalis [2]) of over 500 µM and an MIC (Lichtheimia corymbifera [3]) of over 500 µM. The MIC [4] was 7.81 µM (≈ 2.39 µg/mL), the MIC (Pichia kudriavzevii [5]) was 250 µM (≈ 76.6 µg/mL) and the MIC [6] was 125 µM (≈ 38.3 µg/mL). The MIC (Trichosporon asahii [7]) was 250 µM (≈ 76.6 µg/mL), the MIC (Pichia kudriavzevii [8]) was 125 µM (≈ 38.3 µg/mL) and the MIC (Candida tropicalis [9]) was over 500 µM. It also gave an MIC (Candida albicans [10]) of 0.24 µM (≈ 0.0735 µg/mL), an MIC (Aspergillus fumigatus [11]) of over 500 µM and an MIC (Nakaseomyces glabratus [12]) of 31.2 µM (≈ 9.57 µg/mL). For the same compound, the MIC (Candida albicans [13]) was 0.24 µM (≈ 0.0735 µg/mL), the MIC (Lichtheimia corymbifera [14]) was over 500 µM and the MIC (Trichosporon asahii [15]) was 500 µM (≈ 153 µg/mL). The MIC (Aspergillus fumigatus [16]) was over 500 µM.
